Experimental data from ChEMBL document CHEMBL5724801, “EUbOPEN Chemogenomics Library - Multiplex” (2024).
Values joined by “and” are separate entries in the source; they are usually repeats but may differ in a detail not shown here. Equal values may be shown once.

Tested on: Fibroblast
Assay: Multiplex assay against human fibroblast
Type: toxicity, cell-based
Summary of the method: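 Tubulin, mitochondrial-mass and membrane-permeability phenotypes are per cents of healthy-nucleus cells. Cells were gated by CellPathfinder machine learning into Hoechst high-intensity objects or normal cells, normal cells into healthy, pyknosed or fragmented nuclei, and pyknosed cells into mitotic or apoptotic. Before that, live cells stained at seeding with Hoechst33342, BioTracker Green Microtubule Cytoskeleton Dye, MitoTracker Red and Annexin V Alexa Fluor 680 were imaged on a CQ1 microscope at 37°C and 5% CO2 after compound addition.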

[1] = 12 h, 1 µM, compound concentration 1 uM
[2] = 12 h, 10 µM, compound concentration 10 uM
[3] = 24 h, 1 µM, compound concentration 1 uM
[4] = 24 h, 10 µM, compound concentration 10 uM
[5] = 48 h, 1 µM, compound concentration 1 uM
[6] = 48 h, 10 µM, compound concentration 10 uM

C[C@@H]1C[C@H]2[C@@H]3CCC4=CC(=O)C=C[C@]4(C)[C@@]3(F)[C@@H](O)C[C@]2(C)[C@@]1(O)C(=O)CO [DEXAMETHASONE]
Population Apoptotic (%) [1]: 62% and 38%
Population Fragmented Nuclei (%) [1]: 18% and 30%
Population Healthy Nuclei (%) [1]: 66% and 48%
Population Hoechst High Intensity Objects (%) [1]: 7% and 3%
Population Membrane Permeable-Phenotype (%) [1]: 0% and 9%
Population Mitochondria Different-Phenotype (%) [1]: 2% and 4%
Population Mitotic Cells (%) [1]: 37% and 61%
Population Normal (%) [1]: 92% and 96%
Population Pyknosed Nuclei (%) [1]: 15% and 20%
Population Tubulin-Different-Phenotype (%) [1]: 26% and 52%
Population Apoptotic (%) [2]: 35% and 30%
Population Fragmented Nuclei (%) [2]: 20% and 24%
Population Healthy Nuclei (%) [2]: 65% and 52%
Population Hoechst High Intensity Objects (%) [2]: 2% and 6%
Population Membrane Permeable-Phenotype (%) [2]: 1% and 4%
Population Mitochondria Different-Phenotype (%) [2]: 5% and 2%
Population Mitotic Cells (%) [2]: 65% and 69%
Population Normal (%) [2]: 98% and 93%
Population Pyknosed Nuclei (%) [2]: 13% and 23%
Population Tubulin-Different-Phenotype (%) [2]: 22% and 53%
Population Apoptotic (%) [3]: 48% and 31%
Population Fragmented Nuclei (%) [3]: 14% and 29%
Population Healthy Nuclei (%) [3]: 68% and 50%
Population Hoechst High Intensity Objects (%) [3]: 5% and 6%
Population Membrane Permeable-Phenotype (%) [3]: 1% and 4%
Population Mitochondria Different-Phenotype (%) [3]: 3% and 1%
Population Mitotic Cells (%) [3]: 52% and 68%
Population Normal (%) [3]: 94% and 93%
Population Pyknosed Nuclei (%) [3]: 17% and 19%
Population Tubulin-Different-Phenotype (%) [3]: 26% and 53%
Population Apoptotic (%) [4]: 42% and 30%
Population Fragmented Nuclei (%) [4]: 15% and 30%
Population Healthy Nuclei (%) [4]: 65% and 44%
Population Hoechst High Intensity Objects (%) [4]: 3% and 6%
Population Membrane Permeable-Phenotype (%) [4]: 1% and 10%
Population Mitochondria Different-Phenotype (%) [4]: 6% and 2%
Population Mitotic Cells (%) [4]: 57% and 69%
Population Normal (%) [4]: 96% and 93%
Population Pyknosed Nuclei (%) [4]: 18% and 24%
Population Tubulin-Different-Phenotype (%) [4]: 22% and 45%
Population Apoptotic (%) [5]: 46% and 37%
Population Fragmented Nuclei (%) [5]: 22% and 38%
Population Healthy Nuclei (%) [5]: 52% and 46%
Population Hoechst High Intensity Objects (%) [5]: 6% and 4%
Population Membrane Permeable-Phenotype (%) [5]: 2% and 4%
Population Mitochondria Different-Phenotype (%) [5]: 4%
Population Mitotic Cells (%) [5]: 53% and 62%
Population Normal (%) [5]: 93% and 95%
Population Pyknosed Nuclei (%) [5]: 24% and 14%
Population Tubulin-Different-Phenotype (%) [5]: 34% and 53%
Population Apoptotic (%) [6]: 50% and 37%
Population Fragmented Nuclei (%) [6]: 22% and 36%
Population Healthy Nuclei (%) [6]: 55% and 43%
Population Hoechst High Intensity Objects (%) [6]: 4% and 7%
Population Membrane Permeable-Phenotype (%) [6]: 0% and 10%
Population Mitochondria Different-Phenotype (%) [6]: 7% and 0%
Population Mitotic Cells (%) [6]: 50% and 62%
Population Normal (%) [6]: 95% and 92%
Population Pyknosed Nuclei (%) [6]: 22% and 20%
Population Tubulin-Different-Phenotype (%) [6]: 19% and 39%

O=C(O)Cc1ccccc1Nc1c(Cl)cccc1Cl [DICLOFENAC]
Population Apoptotic (%) [1]: 43% and 33%
Population Fragmented Nuclei (%) [1]: 14% and 25%
Population Healthy Nuclei (%) [1]: 67% and 49%
Population Hoechst High Intensity Objects (%) [1]: 0% and 2%
Population Membrane Permeable-Phenotype (%) [1]: 1% and 7%
Population Mitochondria Different-Phenotype (%) [1]: 6%
Population Mitotic Cells (%) [1]: 56% and 66%
Population Normal (%) [1]: 99% and 97%
Population Pyknosed Nuclei (%) [1]: 17% and 25%
Population Tubulin-Different-Phenotype (%) [1]: 25% and 49%
Population Apoptotic (%) [2]: 32% and 38%
Population Fragmented Nuclei (%) [2]: 14% and 36%
Population Healthy Nuclei (%) [2]: 68% and 46%
Population Hoechst High Intensity Objects (%) [2]: 0% and 6%
Population Membrane Permeable-Phenotype (%) [2]: 0% and 16%
Population Mitochondria Different-Phenotype (%) [2]: 5% and 8%
Population Mitotic Cells (%) [2]: 68% and 61%
Population Normal (%) [2]: 99% and 93%
Population Pyknosed Nuclei (%) [2]: 17%
Population Tubulin-Different-Phenotype (%) [2]: 24% and 54%
Population Apoptotic (%) [3]: 52% and 35%
Population Fragmented Nuclei (%) [3]: 15% and 28%
Population Healthy Nuclei (%) [3]: 66% and 49%
Population Hoechst High Intensity Objects (%) [3]: 2% and 3%
Population Membrane Permeable-Phenotype (%) [3]: 0% and 12%
Population Mitochondria Different-Phenotype (%) [3]: 4% and 6%
Population Mitotic Cells (%) [3]: 47% and 64%
Population Normal (%) [3]: 97% and 96%
Population Pyknosed Nuclei (%) [3]: 17% and 21%
Population Tubulin-Different-Phenotype (%) [3]: 29% and 50%
Population Apoptotic (%) [4]: 30% and 50%
Population Fragmented Nuclei (%) [4]: 16% and 31%
Population Healthy Nuclei (%) [4]: 68% and 50%
Population Hoechst High Intensity Objects (%) [4]: 5% and 2%
Population Membrane Permeable-Phenotype (%) [4]: 0% and 8%
Population Mitochondria Different-Phenotype (%) [4]: 5% and 10%
Population Mitotic Cells (%) [4]: 69% and 50%
Population Normal (%) [4]: 94% and 97%
Population Pyknosed Nuclei (%) [4]: 15% and 18%
Population Tubulin-Different-Phenotype (%) [4]: 19% and 55%
Population Apoptotic (%) [5]: 85% and 57%
Population Fragmented Nuclei (%) [5]: 21% and 36%
Population Healthy Nuclei (%) [5]: 61% and 53%
Population Hoechst High Intensity Objects (%) [5]: 3% and 5%
Population Membrane Permeable-Phenotype (%) [5]: 4%
Population Mitochondria Different-Phenotype (%) [5]: 4%
Population Mitotic Cells (%) [5]: 15% and 42%
Population Normal (%) [5]: 96% and 94%
Population Pyknosed Nuclei (%) [5]: 16% and 10%
Population Tubulin-Different-Phenotype (%) [5]: 24% and 44%
Population Apoptotic (%) [6]: 73% and 30%
Population Fragmented Nuclei (%) [6]: 22% and 35%
Population Healthy Nuclei (%) [6]: 65% and 50%
Population Hoechst High Intensity Objects (%) [6]: 3%
Population Membrane Permeable-Phenotype (%) [6]: 0% and 4%
Population Mitochondria Different-Phenotype (%) [6]: 3% and 6%
Population Mitotic Cells (%) [6]: 26% and 69%
Population Normal (%) [6]: 96%
Population Pyknosed Nuclei (%) [6]: 12% and 14%
Population Tubulin-Different-Phenotype (%) [6]: 28% and 53%

Cl.NCCc1ccc(O)c(O)c1 [DOPAMINE HYDROCHLORIDE]
Population Apoptotic (%) [1]: 42% and 44%
Population Fragmented Nuclei (%) [1]: 13% and 34%
Population Healthy Nuclei (%) [1]: 63% and 40%
Population Hoechst High Intensity Objects (%) [1]: 1%
Population Membrane Permeable-Phenotype (%) [1]: 0% and 4%
Population Mitochondria Different-Phenotype (%) [1]: 1% and 6%
Population Mitotic Cells (%) [1]: 57% and 55%
Population Normal (%) [1]: 98%
Population Pyknosed Nuclei (%) [1]: 23% and 24%
Population Tubulin-Different-Phenotype (%) [1]: 34% and 45%
Total Cell Count [1]: 115 and 152
Population Apoptotic (%) [2]: 56% and 41%
Population Fragmented Nuclei (%) [2]: 14% and 35%
Population Healthy Nuclei (%) [2]: 62% and 40%
Population Hoechst High Intensity Objects (%) [2]: 3% and 4%
Population Membrane Permeable-Phenotype (%) [2]: 0% and 6%
Population Mitochondria Different-Phenotype (%) [2]: 3% and 6%
Population Mitotic Cells (%) [2]: 43% and 58%
Population Normal (%) [2]: 96% and 95%
Population Pyknosed Nuclei (%) [2]: 23%
Total Cell Count [2]: 135 and 127
Population Apoptotic (%) [3]: 55% and 51%
Population Fragmented Nuclei (%) [3]: 14% and 34%
Population Healthy Nuclei (%) [3]: 69% and 47%
Population Hoechst High Intensity Objects (%) [3]: 0% and 2%
Population Membrane Permeable-Phenotype (%) [3]: 1% and 7%
Population Mitochondria Different-Phenotype (%) [3]: 1% and 0%
Population Mitotic Cells (%) [3]: 44% and 48%
Population Normal (%) [3]: 99% and 97%
Population Pyknosed Nuclei (%) [3]: 16% and 18%
Population Tubulin-Different-Phenotype (%) [3]: 31% and 37%
Total Cell Count [3]: 112 and 150
Population Apoptotic (%) [4]: 55% and 47%
Population Fragmented Nuclei (%) [4]: 16% and 37%
Population Healthy Nuclei (%) [4]: 69% and 46%
Population Hoechst High Intensity Objects (%) [4]: 2% and 3%
Population Membrane Permeable-Phenotype (%) [4]: 1% and 3%
Population Mitochondria Different-Phenotype (%) [4]: 5% and 7%
Population Mitotic Cells (%) [4]: 44% and 52%
Population Normal (%) [4]: 97% and 96%
Population Pyknosed Nuclei (%) [4]: 13% and 15%
Population Tubulin-Different-Phenotype (%) [4]: 22% and 56%
Total Cell Count [4]: 136 and 126
Population Apoptotic (%) [5]: 36% and 38%
Population Fragmented Nuclei (%) [5]: 22% and 33%
Population Healthy Nuclei (%) [5]: 66% and 52%
Population Hoechst High Intensity Objects (%) [5]: 6%
Population Membrane Permeable-Phenotype (%) [5]: 1% and 5%
Population Mitochondria Different-Phenotype (%) [5]: 2% and 3%
Population Mitotic Cells (%) [5]: 63% and 61%
Population Normal (%) [5]: 93%
Population Pyknosed Nuclei (%) [5]: 10% and 14%
Population Tubulin-Different-Phenotype (%) [5]: 28% and 43%
Total Cell Count [5]: 110 and 159
Population Apoptotic (%) [6]: 87% and 90%
Population Fragmented Nuclei (%) [6]: 21% and 31%
Population Healthy Nuclei (%) [6]: 66% and 60%
Population Hoechst High Intensity Objects (%) [6]: 4% and 0%
Population Membrane Permeable-Phenotype (%) [6]: 0% and 7%
Population Mitochondria Different-Phenotype (%) [6]: 4%
Population Mitotic Cells (%) [6]: 12% and 10%
Population Normal (%) [6]: 95% and 99%
Population Pyknosed Nuclei (%) [6]: 11% and 8%
Population Tubulin-Different-Phenotype (%) [6]: 25% and 56%
Total Cell Count [6]: 141 and 116
